Experimental data: the EternaBench riboswitch data

Tested on: MS2 coat protein
Assay: apparent Kd, MS2 coat protein; higher = weaker binding; RNA-MaP array; FMN 200 µM where present
Summary of the method: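 The apparent Kd is the median of filtered binding-curve fits, one per cluster, to green signal normalised to red-channel RNA signal and control-cluster median Fmax. The clusters were on Illumina sequencing chips, and stalled E. coli RNA polymerase had transcribed the designs on them. Titration used SNAP-549-labelled MS2 coat protein from 0.7 or 1.5 nM, doubling to 3 µM, without and then with constant ligand, in 100 mM Tris-HCl pH 7.5, 80 mM KCl, 4 mM MgCl2, BSA, DTT, yeast tRNA and Tween-20.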

[1] = designed as: OFF switch for flavin mononucleotide, no ligand
[2] = ligand present: flavin mononucleotide, designed as: OFF switch for flavin mononucleotide
[3] = designed as: ON switch for flavin mononucleotide, no ligand
[4] = ligand present: flavin mononucleotide, designed as: ON switch for flavin mononucleotide

| Sequence | apparent Kd [1] [nM] | apparent Kd [2] [nM] | apparent Kd [3] [nM] | apparent Kd [4] [nM] |
| --- | --- | --- | --- | --- |
| GUUCUGCCUCCUGCCGGAACAUGAGGAUCACCCAUGUUGCCUGAGGAUAUCCUAUGGCGUCCACAGGAGAAGGCAGGCAGCAUA | 18.6 | 19.6 |  |  |
| GUUCUUCCUGUAAGGAUAUCCAUGUAUCAAAGUAUGGAGAAGGUACAUGAGGAUCACCCAUGUCACCCGCGUUA | 22.8 | 49.6 |  |  |
| GUUCUUCCUGUAAGGAUAUCCAUGUGUCAGUUUAUGGAGAAGGUACAUGAGGAUCACCCAUGUCACCCGCGUUA | 18.4 | 51.2 |  |  |
| GUUGCUUAUGAGAAGGCGAUCAUGAAACAUGAUCGAGGAUAUCAUGUAAACAUGAGGAUCACCCAUGUAUGGGUAUUAUGCAGC |  |  | 320 | 69.3 |
| GUUGUGCGAGGAUAUACUUGGUGUGUCCUGUGCACGUAAUGACAUGAGGAUCACCCAUGUAGAAGGUGCCCAGG | 32.8 | 33.9 |  |  |
| GUUGUUACUGAGGAUAUUAUUUUAUUCGACUGAUAAGAAGGCAGUACAUGAGGAUCACCCAUGUGGGUAGCCAG | 27.9 | 170 |  |  |
| GUUUAGUGAGGAUAUGUGGCUUCGAUCGUGCGAGGGCGGCUACAGAAGGCACAUGAGGAUCACCCAUGUUCCUC | 155 | 428 |  |  |
| GUUUAUUAUUAGAAGGUGCCAGCGAGAGCUGCACAUGAGGAUCACCCAUGUUGUCGGUGACGACGCAAGGAUAUGGUGGUGGAU |  |  | 300 | 91.5 |
| GUUUCACAUGAGGAUCACCCAUGUGAGGAUAUGGAUUCGCUGGCCGUAGCCAGUGGAUCCAGAAGGCGCAUGAU | 35.7 | 44 |  |  |
| GUUUCUAUAAGUUAUAAUAAAUAGUCAGAAGGUGAUACUACGACAUGAGGAUCACCCAUGUUUUUCAAGGAUAUGAUGUUACUC |  |  | 373 | 50 |
| GUUUGACAUGAGGAUCACCCAUGUGAGGAUAUACGAGUAGCUGCUAGGUAGUUAGUAUGUAGAAGGUGCGUGUU | 75.6 | 71 |  |  |
| GUUUGACAUGAGGAUCACCCAUGUGAGGAUAUCGGCUGGUACGUGUUGGCUGGCAUCUCGAGAAGGCACAUAGG | 134 | 60.5 |  |  |
| GUUUGAUGAGGAUAUCGAGGUUAGUACAUGAGGAUCACCCAUGUUAUCCAGGUGUCGGUUCGAGAAGGUAUUGGAC | 18.4 | 38.1 |  |  |
| GUUUGGAGUGGAGGAUAUGCGGACGAACGAUAAGCAGAAGGCCACAUGAGGAUCACCCAUGUCGGCUGUGCCGGGUGGUUGACG | 41.6 | 50.8 |  |  |
| GUUUUCGCAUGAGGAUAUGCUCGCAUUUCAAGAGCAGAAGGUAUGUCUAUAGACAUGAGGAUCACCCAUGUAUCUAACUUUGAA |  |  | 352 | 65 |
| GUUUUGUAAGAGAAGGAGGACUUCAUGAGGAUCACCCAUGUGUUAGUACUUAGGAUAUUUGACAACAUGAGGAUCACCCAUGUC |  |  | 57.8 | 57.9 |
| GUUUUUCCUCAUGUACAUGAGGAACAUGAGGAUCACCCAUGUAGAAGGAAUUUUUUUAAGUUUAGUUAGGAUAUACAUAUAUUG | 106 | 71.5 |  |  |
| UAAAAGACUAGCAUGGUAACCUUCACAUGAGGAUCACCCAUGUAGGAUAUGAGCAGAAAAUCUGCUCAGAAGGACAUGCUAGUC | 3.31 | 3.67 |  |  |
| UAAAAGACUAGCUGGUAUCUCCACAUGAGGAUCACCCAUGUCUAGGAUAUGAGCAGCAAAGCUGCUUAGAAGGAGACGCUAGUC | 7.67 | 8.83 |  |  |
| UAAACAUGAGGAUCACCCAUGUUAUGAUCGGUUGAUGAAAGUGAGGAUAUACUUAAUUUUAUGGAGUAGAAGGCACUGGGUUCU |  |  | 23.1 | 28.6 |
| UAAAUAAAGUAAGGAUAUACAUGAGGAUUUCUCGUAGAAGGUACAAGACAUGAGGAUCACCCAUGUAUCGCUCCGUAGAGCGUA |  |  | 138 | 237 |
| UAAAUAAUGUAAGGAUAUACAUGAGGAAUUCUCGUAGAAGGUACAUGACAUGAGGAUCACCCAUGUAUCGCUCAGUAGAGCGUA |  |  | 152 | 311 |
| UAAAUUAUCAAGAAGGCUAACAUGAGGAUCACCCAUGUUGUACAUGGAUAUAGAGGAUAUUGCUAAUAAUUAUUUAUCAUAAUU | 15.3 | 14.8 |  |  |
| UAACGCGCAUGCAAGGAUAUGUGCAGAGCUACAUGAGGAUCACCCAUGUGGUUAUGCUAUUGAAAACAGAAGGUGCCCUCGCUCA |  |  | 25.8 | 24.3 |
| UAAGAGUGAGGAUAUUCGUAGUACACGGAGACGUGUAUUACGGAGAAGGCACAUGAGGAUCACCCAUGUUCCUU | 15.6 | 48.5 |  |  |
| UAAGCCGGGUCUGCAUGAGCUUACAUGAGGAUCACCCAUGUAAGAAGGGACGCUACGUUAAAGUGUCAGGAUAUUGCGAACGGG | 5.26 | 5.73 |  |  |
| UAAGCCGGGUCUGCAUGAGCUUACAUGAGGAUCACCCAUGUAAGAAGGGACGCUACGUUAUAGUGUCAGGAUAUUGCGAACGGG | 5.15 | 5.66 |  |  |
| UAAGCGCAGGAGAAGGGCACUGGACGCUCGCUACAUGAGGAUCACCCAUGUGCAGGAUAUCCGGCGCCGCCCGCAAACUCGGCG | 5.14 | 13.3 |  |  |

| Sequence | apparent Kd [1] [nM] | apparent Kd [2] [nM] | apparent Kd [3] [nM] | apparent Kd [4] [nM] |
| --- | --- | --- | --- | --- |
| UAAUAAAGCAGUGUAUUAAGAUCACAUGAGGAUCACCCAUGUAAGGAUAUGAGCAGAAAAUCUGCUCAGAAGGUACGAACACUG | 9.51 | 32.4 |  |  |
| UAAUAAUAAUAAUAAUCCUGCAUACAUGAGGAUCACCCAUGUAAGGAUAUCGUCAGGAAUACUGACGAGAAGGUACAUAGCAGG | 15.8 | 19.3 |  |  |
| UAAUAAUAAUAAUAGCAGUAUUACAUGAGGAUCACCCAUGUAUAGGAUAUCGUCAGGAAUACUGUCGAGAAGGAUACAAACUGC | 20.7 | 28.7 |  |  |
| UAAUAAUAGUGAGGAUAUAGUUAUUAUAAUAUACUAGAAGGUACACAUGAGGAUCACCCAUGUUUUAUAAUUUGUAAUUUAAAU | 23.2 | 20.5 |  |  |
| UAAUCUCAGAUAGGAUAUAUAGGAUGAUUUAAGACCGAACAUGAGGAUCACCCAUGUGAUUAUCUGUAGAAGGAUCAAUGACCC |  |  | 285 | 246 |
| UAAUUAAAUGUGAGGAUAUGCUGGUCCUUGGAUCAGCAGAAGGCACAUGAGGAUCACCCAUGUAAUUUAUUUAU | 75.2 | 285 |  |  |
| UACAACUUCGUAGGAUAUGUAUAUAAUUUCUACAUGAGGAUCACCCAUGUUAGCAUUUUUUAUUGACAGAAGGACGUAAUCUAA |  |  | 7.55 | 5.89 |
| UACACGGUAGGAUAUACGUAGAUGCAGGUUCGUGUGGUGCUACAUGAGGAUCACCCAUGUAGAAGGACCAACGU | 15.7 | 15.2 |  |  |
| UACAUGAGGAUCACCCAUGUUUUGUCGUGUAUGGUAUUUAUCUAGGAUAUCAAGUUGUUUAUUUAUGAGAAGGAGAAUAUUAAU | 34.3 | 38.1 |  |  |
| UACAUUGCUUAGAAGGGAUAUAUAUAAUUUUAGUCAGGAUAUAGAUACAGUACAACAUGAGGACAUGAGGAUCACCCAUGUAUU |  |  | 25.9 | 18.4 |
| UACCACCGCACGGACACGUCGAGUCAGGAUAUACAUGAGGAUCACCCAUGUGAAGGCCGGUUCAUGUAGAAGGGACAGGCGUUG | 49.8 | 100 |  |  |
| UACCGCCGCACGGACGCGUUGAGUCAGGAUAUACAUGAGGAUCACCCAUGUGAAGGCCGGCUCAUGUAGAAGGGACAAGCGUUG | 6.2 | 7.14 |  |  |
| UACCUGAGGCAAAGCUUUAGGUAUACAUGAGGAUCACCCAUGUAGGAUAUGGUAGGCUUUGCCUACCAGAAGGACAUGUUAAUU | 19.7 | 55.3 |  |  |
| UACGAAUACCCUCGUCGGCUGAAUCCAGAAGGACCACAUGAGGAUCACCCAUGUCGAAGAUAAAGGUAGGAUAUGGAGUGCCUA |  |  | 119 | 23.9 |
| UACGAGUCAGGAUAUUGGGCAAUAGCAUUACGGAACGAUCACAAGAAGGGACAUGAGGAUCACCCAUGUUAUAU | 23.8 | 21.7 |  |  |
| UACGGACAUGAGGAUCACCCAUGUGAGGAUAUCGGUACCGAUAGCAUAAUCUGCUCGGCGAGAAGGCACAGCGU | 29.8 | 42.8 |  |  |
| UACUUCCGAGGAUAUACAUGAGGAUCACCCAUGUGCUUCAGCAUUUUUUGAUGCAUGGGUAGAAGGCGGUAGUU | 315 | 270 |  |  |
| UAGAAGUCAGGAUAUCCUGCUCGUCACUUGCGUGAUGAGUAGGAGAAGGGACAUGAGGAUCACCCAUGUAAAGA | 53.8 | 53.4 |  |  |
| UAGACGUUGCAGAAGGUUAUUUUUAUAACGUGCCACUUGACAUGAGGAUCACCCAUGUAAUUGAUGAAGGAUAUGCAACGGUAG | 6.34 | 5.83 |  |  |
| UAGAUGGGAGGAUAUACAUAGAUACAGAUUCGUGUAGUGCUACAUGAGGAUCACCCAUGUAGAAGGCCCGUCUU | 16.2 | 71.9 |  |  |
| UAGCAUUGCCUUUGGUAGUGCUUUACAUGAGGAUCACCCAUGUAGGAUAUGGUAGGCUUUGCUUACCAGAAGGACAUGAUAAUU | 52.9 | 166 |  |  |
| UAGGUGUGAGGAUAUGGUAAAGAAAAGAUGAUGAAAGAACUCCAGAAGGCACAUGAGGAUCACCCAUGUAGAUG | 26.3 | 54.5 |  |  |
| UAGUAGAUCCGAGGAUAUACAAUCCGGAAACGGUACAUGAGGAUCACCCAUGUAGAAGGCGGAUCUACAGGUACUAAAGUACCG | 6.19 | 9.18 |  |  |
| UAGUAUAACGAAGGAUAUGGAUACAUGAGGAUCACCCAUGUAUUUUUUGUGAUUUUAAAAUUGAUCCAGAAGGUCGUAUAAUUA | 23.6 | 28.2 |  |  |
| UAGUAUAAGGGCAUUAAACAUGAGGAUCACCCAUGUACAAUAGAGGAUAUGCAUUUCAGUUUAGAGUAGAAGGUUAGAGAAUAU | 35.6 | 41.1 |  |  |
| UAGUAUAAGGGCAUUAAACAUGAGGAUCACCCAUGUACGUUAGAGGAUAUGCAUUUCAGUUGAGAGUAGAAGGUUAGAGAAGGG | 45.1 | 47.4 |  |  |
| UAUAUAAUUAAGAGCUGGUCCAAAACAUGAGGAUCACCCAUGUAGGAUAUCAGCACGAUAAGUGCUGAGAAGGACAUCCAGCUC | 18.5 | 16.4 |  |  |
